Measured values from ChEMBL document CHEMBL1148287, “Design of potent, selective, and orally bioavailable inhibitors of cysteine protease cathepsin k” (J Med Chem, 2004).
Blank lines part the entries; values can stand above or below the compound they belong to.

Tests used:
[1] = Selectivity ratio between IC50 against Cathepsin S and IC50 against Cathepsin K
Procedure, shortened: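 Recombinant human cathepsin S was run with Cbz-Val-Val-Arg-AMC at 10 μM final (Km >100 μM); human cathepsin K used Cbz-Phe-Arg-AMC at 10 μM. Both were in pH 5.5 sodium acetate with 10 mM DTT, 120 mM NaCl and 10% DMSO at 30 °C, with AMC fluorescence progress curves over 2.3 h. The ratio was taken from the fitted IC50s.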

Cathepsin K [2] = target: T1, Cathepsin K (Homo sapiens, UniProt P43235); assay: Concentration required to inhibit 50% of cysteine protease cathepsin K of human
T1 sequence (P43235 whole entry): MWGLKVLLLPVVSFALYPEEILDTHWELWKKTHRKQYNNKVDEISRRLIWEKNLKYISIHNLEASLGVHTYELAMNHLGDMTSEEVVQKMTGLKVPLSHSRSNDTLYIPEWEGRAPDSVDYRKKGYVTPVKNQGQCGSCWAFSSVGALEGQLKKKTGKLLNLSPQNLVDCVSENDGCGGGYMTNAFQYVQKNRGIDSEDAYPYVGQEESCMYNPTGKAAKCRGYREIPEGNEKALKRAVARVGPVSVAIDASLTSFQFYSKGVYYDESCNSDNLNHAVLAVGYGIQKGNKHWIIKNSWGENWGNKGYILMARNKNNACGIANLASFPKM
Procedure, shortened: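 Reactions were started by adding inhibitor plus substrate to enzyme. AMC fluorescence (ex 360/em 440) progress curves were followed over 2.3 h at varied inhibitor concentrations. IC50 was fitted as rate = Vmax/(1+[I]/IC50).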

[3] = target: Cathepsin (H and K) (Homo sapiens) (UniProt P09668+P43235); assay: Selectivity for Cathepsins H and K, ratio of IC50; assay type: protein assay
Procedure, shortened: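 Human liver cathepsin H was run with L-Arg-β-naphthalamide at 50 μM final (Km 195 μM), read at ex 340/em 420. Human cathepsin K used Cbz-Phe-Arg-AMC at 10 μM, read at ex 360/em 440. Both were at pH 5.5 with DTT/NaCl and 10% DMSO at 30 °C, with 2.3 h progress curves. IC50s were fitted from rate vs [I] and ratioed.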

Cathepsin K [4] = target: T2, Cathepsin K (Rattus norvegicus, UniProt O35186); assay: Inhibition of cysteine protease cathepsin K of rat
T2 sequence (O35186 whole entry): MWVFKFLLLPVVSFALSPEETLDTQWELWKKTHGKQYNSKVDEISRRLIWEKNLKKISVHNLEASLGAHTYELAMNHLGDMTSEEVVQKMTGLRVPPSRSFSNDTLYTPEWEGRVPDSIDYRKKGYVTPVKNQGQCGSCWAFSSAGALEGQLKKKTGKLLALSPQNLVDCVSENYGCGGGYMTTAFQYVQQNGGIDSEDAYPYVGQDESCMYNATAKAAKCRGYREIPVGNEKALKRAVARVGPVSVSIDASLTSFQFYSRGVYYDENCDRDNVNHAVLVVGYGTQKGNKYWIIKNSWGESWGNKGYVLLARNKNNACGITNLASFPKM

[5] = Selectivity as ratio between IC50 against Cathepsin B and IC50 against Cathepsin K
Procedure, shortened: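 Human liver cathepsin B and recombinant human cathepsin K were each run with Cbz-Phe-Arg-AMC at 10 μM final (Km 400 and 70 μM). Both used pH 5.5 acetate/DTT/NaCl buffer, 10% DMSO, 30 °C and a 2.3 h fluorescence progress-curve read (ex 360/em 440). IC50s were fitted from rate vs [I], and the ratio of the two IC50s was taken.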

Homo sapiens = species: Homo sapiens; assay: Selectivity as ratio between IC50 against Cathepsin V and IC50 against Cathepsin K
Procedure, shortened: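 Conditions were pH 5.5 acetate buffer with 10 mM DTT, 120 mM NaCl and 10% DMSO at 30 °C, with fluorescence progress curves over 2.3 h. The IC50 fits gave the ratio.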

[6] = Selectivity as ratio between IC50 against Cathepsin L and IC50 against Cathepsin K
Procedure, shortened: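 Both assays used pH 5.5 acetate/DTT/NaCl, 10% DMSO, 30 °C and AMC fluorescence progress curves over 2.3 h. IC50s were fitted from rate vs [I] and taken as a ratio.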

[7] = Peak plasma concentration in rat; assay type: ADME, organism-based
Procedure, shortened: (§1)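 Rats were dosed iv into the femoral vein at 5 mg/kg or orally at 10 mg/kg, from a solution in 15% solutol/citrate buffer/0.1% ascorbic acid, pH 3.5. Blood was drawn from a jugular cannula before dosing and at 0.03–24 h, then clotted to serum. Samples were acetonitrile-precipitated with internal standard and analysed by LC-MS/MS (MRM). Parameters came from noncompartmental analysis.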

[8] = Maximum time required to achieve Cmax was determined in rat; assay type: ADME, organism-based; details: in vivo; procedure, shortened: as §1
[9] = Area Under plasma concentration time curve in rat upon peroral administration; assay type: ADME, organism-based; details: po; procedure, shortened: as §1
[10] = Compound was tested for its cell permeability in the Madin-Darby canine kidney cell monolayer transport assay; assay type: ADME, Canis lupus familiaris; details: dog, MDCK; read-out: Activity
[11] = Half-life in rat; assay type: ADME, organism-based; details: in vivo; procedure, shortened: as §1
[12] = Bioavailability in rat; assay type: ADME, organism-based; details: in vivo; procedure, shortened: as §1
[13] = Percent instability was measured by Rat S9 liver […] metabolism assay, in vitro; assay type: ADME, Liver S9 fraction; details: read-out: Activity
Procedure, shortened: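 Rat S9 liver metabolism, read as % metabolized after 1 h incubation at 37 °C, run in duplicate.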

Chain of Cathepsin (H and K) (Homo sapiens) (P09668 whole entry, looked up, one chain of several): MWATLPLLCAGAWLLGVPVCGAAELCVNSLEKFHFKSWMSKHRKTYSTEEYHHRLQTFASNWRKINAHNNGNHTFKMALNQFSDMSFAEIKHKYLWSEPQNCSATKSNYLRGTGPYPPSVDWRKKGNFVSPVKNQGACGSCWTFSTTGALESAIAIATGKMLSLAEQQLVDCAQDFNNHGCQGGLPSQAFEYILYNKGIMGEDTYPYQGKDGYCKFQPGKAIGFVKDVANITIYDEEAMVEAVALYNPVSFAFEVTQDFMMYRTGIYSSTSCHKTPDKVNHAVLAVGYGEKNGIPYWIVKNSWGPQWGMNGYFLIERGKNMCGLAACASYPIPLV

Compound: CCCC[C@H](NC(=O)OC(C(C)C)C(C)C)C(=O)C(=O)Nc1cc(C)[nH]n1
Ratio [1]: 4.6

Compound: CC(C)C(OC(=O)NCC(=O)C(=O)NCc1cccs1)C(C)C
IC50 (Cathepsin K [2]): 12000 nM

Compound: CC(C)C(OC(=O)N[C@@H](C)C(=O)C(=O)NCc1cccs1)C(C)C
IC50 (Cathepsin K [2]): 360 nM

Compound: CCCC[C@H](NC(=O)OC(C(C)C)C(C)C)C(=O)C(=O)Nc1cccnc1
IC50 (Cathepsin K [2]): 95 nM

Compound: CCCC[C@H](NC(=O)OC(C(C)C)C(C)C)C(=O)C(=O)Nc1ccnn1C
Cmax [7]: 970 ng/mL | Tmax [8]: 0.633 h | Ratio [3]: > 400 | IC50 (Cathepsin K [4]): 1700 nM | AUC [9]: 1800 ng·h/mL | Papp [10]: 49 ×10⁻⁶ cm/s | Ratio [5]: > 400 | Ratio (Homo sapiens): 50 | IC50 (Cathepsin K [2]): 32 nM | half-life [11]: 4 h | bioavailability [12]: 28% | metabolised [13]: 99% | Ratio [1]: 91 | Ratio [6]: 250

Compound: CCCC[C@H](NC(=O)OC(C(C)C)C(C)C)C(=O)C(=O)Nc1cc(-c2ccccc2)[nH]n1
Ratio [3]: 18 | Ratio [5]: 520 | Ratio (Homo sapiens): 20 | Ratio [1]: 7 | Ratio [6]: 25

Compound: CCCC[C@H](NC(=O)OC(C(C)C)C(C)C)C(=O)C(=O)Nc1nncs1
Cmax [7]: 690 ng/mL | Tmax [8]: 0.633 h | AUC [9]: 920 ng·h/mL | IC50 (Cathepsin K [2]): 83 nM | half-life [11]: 2.83 h | bioavailability [12]: 15% | metabolised [13]: 96%

Compound: CCCC[C@H](NC(=O)OC(C(C)C)C(C)C)C(=O)C(=O)Nc1cnccn1
IC50 (Cathepsin K [2]): 52 nM

Compound: CCC(C)[C@H](NC(=O)OC(C(C)C)C(C)C)C(=O)C(=O)NCc1cccs1 (stereo not given in full)
IC50 (Cathepsin K [2]): 87 nM

Compound: CCCC[C@H](NC(=O)OC(C(C)C)C(C)C)C(=O)C(=O)Nc1ccnn1-c1ccccn1
IC50 (Cathepsin K [4]): 1200 nM | Ratio [5]: > 200 | Ratio (Homo sapiens): 19 | IC50 (Cathepsin K [2]): 62 nM | Ratio [1]: 8.3 | Ratio [6]: 40

Next, values leading:

IC50 (Cathepsin K [2]): 2.54 nM
Compound: CCCC[C@H](NC(=O)OC(C(C)C)C(C)C)C(=O)C(=O)N[C@H](C)c1ccccc1

Ratio [3]: 1700 | IC50 (Cathepsin K [4]): 1.8 nM | Ratio [5]: 1200 | Ratio (Homo sapiens): 9.1 | IC50 (Cathepsin K [2]): 0.21 nM | Ratio [1]: 4.1 | Ratio [6]: 25
Compound: CCCC[C@H](NC(=O)OC(C(C)C)C(C)C)C(=O)C(=O)Nc1[nH]ncc1-c1ccccc1

IC50 (Cathepsin K [2]): 27 nM
Compound: CC(C)C(OC(=O)N[C@@H](Cc1ccccc1)C(=O)C(=O)NCc1cccs1)C(C)C

IC50 (Cathepsin K [2]): 0.91 nM | Ratio [1]: 3.6
Compound: CCCC[C@H](NC(=O)OC(C(C)C)C(C)C)C(=O)C(=O)Nc1[nH]ncc1C#N

IC50 (Cathepsin K [2]): 14 nM
Compound: CC(C)C(OC(=O)N[C@@H](CC1CCCCC1)C(=O)C(=O)NCc1cccs1)C(C)C

IC50 (Cathepsin K [2]): 0.24 nM | Ratio [1]: 4.2
Compound: CCCC[C@H](NC(=O)OC(C(C)C)C(C)C)C(=O)C(=O)Nc1[nH]ncc1Br

IC50 (Cathepsin K [4]): 12 nM | IC50 (Cathepsin K [2]): 0.65 nM
Compound: CCCC[C@H](NC(=O)OC(C(C)C)C(C)C)C(=O)C(=O)Nc1cc(-c2ccccc2)n[nH]1

IC50 (Cathepsin K [4]): 1000 nM | IC50 (Cathepsin K [2]): 17 nM
Compound: CCCC[C@H](NC(=O)OC(C(C)C)C(C)C)C(=O)C(=O)Nc1ccnn1C(C)C

IC50 (Cathepsin K [2]): 1.7 nM | Ratio [1]: 3.6
Compound: CCCC[C@H](NC(=O)OC(C(C)C)C(C)C)C(=O)C(=O)Nc1[nH]ncc1C(=O)OCC

Ratio [3]: > 830 | IC50 (Cathepsin K [4]): 1100 nM | Ratio [5]: > 830 | Ratio (Homo sapiens): 140 | IC50 (Cathepsin K [2]): 15 nM | Ratio [1]: 130 | Ratio [6]: 290
Compound: CCCC[C@H](NC(=O)OC(C(C)C)C(C)C)C(=O)C(=O)Nc1ccnn1C1CCC1
